Test results as given in ChEMBL document CHEMBL1156637, “Bioactive 5alpha-pregnane-type steroidal alkaloids from Sarcococca hookeriana” (J Nat Prod, 2008).
≈ marks a conversion by molar mass, not a printed value. Calls of active or inactive are those of the source. The rule behind the calls is not given here.

How the values were obtained:
Pseudomonas [1] = test: Antibacterial activity against Pseudomonas pallida by agar well diffusion method; type: functional
Leishmania major = test: Antileishmanial activity against Leishmania major; type: functional, organism-based
Micrococcus luteus [2] = test: Antibacterial activity against Micrococcus luteus assessed as zone of inhibition at 1.0 mg/mL by agar well diffusion method; type: functional; conditions: for zone of inhibition at 1000 µg/mL: read-out: IZ
Summary of the method: (§1)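 Agar well diffusion with pure compounds loaded into wells at 1.0 mg/mL. Zone of inhibition read in mm. Ampicillin is the reference for Gram-positive strains and gentamicin for Gram-negative strains.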

Bacillus subtilis [3] = test: Antibacterial activity against Bacillus subtilis assessed as zone of inhibition at 1.0 mg/mL by agar well diffusion method; type: functional; conditions: read-out: IZ; summary of the method: as §1
Enterococcus faecalis [4] = test: Antibacterial activity against Streptococcus faecalis assessed as zone of inhibition at 1.0 mg/mL by agar well diffusion method; type: functional; conditions: for zone of inhibition at 1000 µg/mL: read-out: IZ; summary of the method: as §1
Bacillus subtilis [5] = test: Antibacterial activity against Bacillus subtilis by agar well diffusion method; type: functional
Pseudomonas [6] = test: Antibacterial activity against Pseudomonas pallida assessed as zone of inhibition at 1.0 mg/mL by agar well diffusion method; type: functional; conditions: for zone of inhibition at 1000 µg/mL: read-out: IZ; summary of the method: as §1
Micrococcus luteus [7] = test: Antibacterial activity against Micrococcus luteus by agar well diffusion method; type: functional
Cholinesterase = Cholinesterase (Homo sapiens, UniProt P06276); test: Inhibition of butyrylcholinesterase
Summary of the method: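 In vitro enzyme inhibition assay, reported as IC50 with the standard error of the mean from five assays.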

Acetylcholinesterase = Acetylcholinesterase (Homo sapiens, UniProt P22303); test: Inhibition of acetylcholinesterase
Micrococcus luteus [8] = test: Antibacterial activity against Micrococcus luteus assessed as zone of inhibition at 0.25 mg/mL by agar well diffusion method; type: functional; conditions: read-out: IZ
Summary of the method: (§2)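 Reference antibiotic (ampicillin for these Gram-positive strains) tested by agar well diffusion at 0.25 mg/mL. Inhibition zone diameter recorded in mm.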

Enterococcus faecalis [9] = test: Antibacterial activity against Streptococcus faecalis assessed as zone of inhibition at 0.25 mg/mL by agar well diffusion method; type: functional; conditions: read-out: IZ; summary of the method: as §2
Bacillus subtilis [10] = test: Antibacterial activity against Bacillus subtilis assessed as zone of inhibition at 0.25 mg/mL by agar well diffusion method; type: functional; conditions: read-out: IZ; summary of the method: as §2

Cholinesterase, sequence (P06276 whole entry): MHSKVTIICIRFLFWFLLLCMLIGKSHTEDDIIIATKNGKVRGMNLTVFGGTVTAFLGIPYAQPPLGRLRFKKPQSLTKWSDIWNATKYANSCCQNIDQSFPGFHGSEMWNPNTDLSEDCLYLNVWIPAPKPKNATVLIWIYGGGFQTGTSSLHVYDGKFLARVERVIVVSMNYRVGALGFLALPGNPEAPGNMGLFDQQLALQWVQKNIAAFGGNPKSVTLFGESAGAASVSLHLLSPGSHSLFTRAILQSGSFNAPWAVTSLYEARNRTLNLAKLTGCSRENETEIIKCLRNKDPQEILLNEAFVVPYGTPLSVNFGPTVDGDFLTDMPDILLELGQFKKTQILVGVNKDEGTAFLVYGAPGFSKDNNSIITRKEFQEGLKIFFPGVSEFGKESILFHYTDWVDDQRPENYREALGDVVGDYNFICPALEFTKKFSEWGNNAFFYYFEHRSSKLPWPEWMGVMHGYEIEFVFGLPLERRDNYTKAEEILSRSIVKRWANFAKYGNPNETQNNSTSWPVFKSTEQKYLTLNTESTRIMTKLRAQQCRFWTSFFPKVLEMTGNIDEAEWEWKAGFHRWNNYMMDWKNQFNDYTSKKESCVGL
Acetylcholinesterase, sequence (P22303 whole entry, the tested form may be a part): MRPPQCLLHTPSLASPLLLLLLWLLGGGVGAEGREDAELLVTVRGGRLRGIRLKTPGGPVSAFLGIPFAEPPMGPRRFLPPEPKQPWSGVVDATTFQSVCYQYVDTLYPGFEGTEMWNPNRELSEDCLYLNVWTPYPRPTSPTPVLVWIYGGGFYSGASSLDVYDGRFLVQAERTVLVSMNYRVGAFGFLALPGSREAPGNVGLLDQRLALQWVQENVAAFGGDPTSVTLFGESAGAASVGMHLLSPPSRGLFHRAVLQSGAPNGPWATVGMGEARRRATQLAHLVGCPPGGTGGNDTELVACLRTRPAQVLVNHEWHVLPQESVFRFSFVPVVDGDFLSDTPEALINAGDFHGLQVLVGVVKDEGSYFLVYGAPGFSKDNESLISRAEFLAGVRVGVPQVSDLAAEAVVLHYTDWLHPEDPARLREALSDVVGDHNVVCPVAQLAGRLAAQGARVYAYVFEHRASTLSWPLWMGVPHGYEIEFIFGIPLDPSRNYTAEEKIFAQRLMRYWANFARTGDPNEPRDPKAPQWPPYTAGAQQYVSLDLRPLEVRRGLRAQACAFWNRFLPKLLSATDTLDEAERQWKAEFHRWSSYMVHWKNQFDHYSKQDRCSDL

For `C/C=C(\C)C(=O)NC1=CC[C@@]2(C)C(=CC[C@H]3[C@@H]4CC[C@H]([C@H](C)NC)[C@@]4(C)CC[C@@H]32)C1=O`, the MIC (Pseudomonas [1]) was 35.6 µM (≈ 15.1 µg/mL), the IC50 (Leishmania major) was 21.3 µM and the zone of inhibition at 1000 µg/mL (Micrococcus luteus [2]) was 12.5 mm. It also gave a zone of inhibition at 1000 µg/mL (Bacillus subtilis [3]) of 20 mm, a zone of inhibition at 1000 µg/mL (Enterococcus faecalis [4]) of 10 mm and an MIC (Bacillus subtilis [5]) of 35.6 µM (≈ 15.1 µg/mL). The zone of inhibition at 1000 µg/mL (Pseudomonas [6]) was 16.5 mm and the MIC (Micrococcus luteus [7]) was 143 µM (≈ 60.6 µg/mL).

`CC(C)=CC(=O)N[C@H]1CC[C@@]2(C)[C@@H](CC[C@@H]3[C@@H]2CC[C@]2(C)C([C@H](C)N(C)C)=CC[C@@H]32)[C@H]1O` [HOOKERIANAMIDE J] showed an MIC (Pseudomonas [1]) of 70.7 µM (≈ 31.3 µg/mL), an IC50 (Cholinesterase) of 0.8 µM and an IC50 (Leishmania major) of 11.3 µM. For the same molecule, the Activity (Micrococcus luteus [2]) was “inactive”, the zone of inhibition at 1000 µg/mL (Bacillus subtilis [3]) was 15 mm and the Activity (Enterococcus faecalis [4]) was “inactive”. For the same molecule, the IC50 (Acetylcholinesterase) was 48.5 µM, the MIC (Bacillus subtilis [5]) was 141 µM (≈ 62.6 µg/mL) and the zone of inhibition at 1000 µg/mL (Pseudomonas [6]) was 12 mm.

With `C[C@@H]1[C@H](O)[C@@H](C)/C=C/C=C/C=C/C=C/C=C/C=C/C=C/[C@H](O[C@@H]2O[C@H](C)[C@@H](O)[C@H](N)[C@@H]2O)C[C@@H]2O[C@](O)(C[C@@H](O)C[C@@H](O)[C@H](O)CC[C@@H](O)C[C@@H](O)CC(=O)O[C@H]1C)C[C@H](O)[C@H]2C(=O)O` [AMPHOTERICIN B] the IC50 (Leishmania major) was 0.5 µM.

`CN[C@@H](C)[C@H]1CC[C@H]2[C@@H]3CC=C4C(=O)[C@@H](NC(=O)C=C(C)C)CC[C@]4(C)[C@H]3CC[C@]12C` was tested, and the IC50 (Cholinesterase) was 0.6 µM, the Activity (Micrococcus luteus [2]) was “inactive” and the zone of inhibition at 1000 µg/mL (Bacillus subtilis [3]) was 9 mm. For the same molecule, the Activity (Enterococcus faecalis [4]) was “inactive”, the IC50 (Acetylcholinesterase) was 9.9 µM and the MIC (Bacillus subtilis [5]) was 568 µM (≈ 242 µg/mL). For the same molecule, the Activity (Pseudomonas [6]) was “inactive”.

With `CN[C@@H](C)[C@H]1CC[C@H]2[C@@H]3CC[C@H]4[C@@H](OC(C)=O)[C@@H](NC(=O)C=C(C)C)CC[C@]4(C)[C@H]3CC[C@]12C` [VAGENINE A] the MIC (Pseudomonas [1]) was 64.3 µM (≈ 30.4 µg/mL), the IC50 (Leishmania major) was 3.3 µM and the Activity (Micrococcus luteus [2]) was “inactive”. The zone of inhibition at 1000 µg/mL (Bacillus subtilis [3]) was 17 mm, the zone of inhibition at 1000 µg/mL (Enterococcus faecalis [4]) was 10 mm and the MIC (Bacillus subtilis [5]) was 64.3 µM (≈ 30.4 µg/mL). The zone of inhibition at 1000 µg/mL (Pseudomonas [6]) was 13.5 mm.

Work on `C/C=C(\C)C(=O)N[C@H]1CC[C@]2(C)[C@H]3CC[C@]4(C)[C@@H]([C@H](C)NC)CC[C@H]4[C@@H]3CC[C@H]2[C@H]1OC(C)=O` [SARCOVAGINE C] yielded an MIC (Pseudomonas [1]) of 32.1 µM (≈ 15.2 µg/mL), an IC50 (Cholinesterase) of 0.4 µM and an IC50 (Leishmania major) of 1.5 µM. The zone of inhibition at 1000 µg/mL (Micrococcus luteus [2]) was 13.5 mm, the zone of inhibition at 1000 µg/mL (Bacillus subtilis [3]) was 20 mm and the zone of inhibition at 1000 µg/mL (Enterococcus faecalis [4]) was 12 mm. The IC50 (Acetylcholinesterase) was 8.1 µM, the MIC (Bacillus subtilis [5]) was 64.3 µM (≈ 30.4 µg/mL) and the zone of inhibition at 1000 µg/mL (Pseudomonas [6]) was 17.5 mm. The MIC (Micrococcus luteus [7]) was 64.3 µM (≈ 30.4 µg/mL).

In the case of `C[C@@H]([C@H]1CC[C@H]2[C@@H]3CC[C@H]4C[C@@H](N(C)C)CC[C@]4(C)[C@H]3CC[C@]12C)N(C)C`, the MIC (Pseudomonas [1]) is reported as 167 µM (≈ 62.6 µg/mL), the IC50 (Cholinesterase) is reported as 1.6 µM and the zone of inhibition at 1000 µg/mL (Micrococcus luteus [2]) is reported as 11 mm. For the same molecule, the zone of inhibition at 1000 µg/mL (Bacillus subtilis [3]) was 19 mm, the zone of inhibition at 1000 µg/mL (Enterococcus faecalis [4]) was 8 mm and the IC50 (Acetylcholinesterase) was 22.1 µM. For the same molecule, the MIC (Bacillus subtilis [5]) was 83.5 µM (≈ 31.3 µg/mL), the zone of inhibition at 1000 µg/mL (Pseudomonas [6]) was 14.5 mm and the MIC (Micrococcus luteus [7]) was 167 µM (≈ 62.6 µg/mL).

Work on `C[C@@H]([C@H]1CC=C2[C@@H]3CCC4=C[C@@H](N(C)C)CC[C@]4(C)[C@H]3CC[C@@]21C)N(C)C` [HOOKERIANAMIDE K] yielded an MIC (Pseudomonas [1]) of 169 µM (≈ 62.6 µg/mL), an IC50 (Cholinesterase) of 4 µM and an IC50 (Leishmania major) of 6.8 µM. It also gave a zone of inhibition at 1000 µg/mL (Micrococcus luteus [2]) of 9.5 mm, a zone of inhibition at 1000 µg/mL (Bacillus subtilis [3]) of 13 mm and a zone of inhibition at 1000 µg/mL (Enterococcus faecalis [4]) of 10 mm. For the same molecule, the IC50 (Acetylcholinesterase) was 24.2 µM, the MIC (Bacillus subtilis [5]) was 338 µM (≈ 125 µg/mL) and the zone of inhibition at 1000 µg/mL (Pseudomonas [6]) was 10.5 mm. The MIC (Micrococcus luteus [7]) was 651 µM (≈ 241 µg/mL).

`C[C@@H]([C@H]1CC[C@H]2[C@@H]3CC[C@H]4C(=O)C(NC=O)=CC[C@]4(C)[C@H]3CC[C@]12C)N(C)C` [HOOKERIANAMIDE H] gave an IC50 (Leishmania major) of 22.4 µM, a zone of inhibition at 1000 µg/mL (Micrococcus luteus [2]) of 11 mm and a zone of inhibition at 1000 µg/mL (Bacillus subtilis [3]) of 11.5 mm. The Activity (Enterococcus faecalis [4]) was “inactive”, the MIC (Bacillus subtilis [5]) was 324 µM (≈ 125 µg/mL) and the Activity (Pseudomonas [6]) was “inactive”. For the same molecule, the MIC (Micrococcus luteus [7]) was 324 µM (≈ 125 µg/mL).

With `CC1(C)S[C@@H]2[C@H](NC(=O)[C@H](N)c3ccccc3)C(=O)N2[C@H]1C(=O)O` [AMPICILLIN] the zone of inhibition at 250 µg/mL (Micrococcus luteus [8]) was 26 mm, the zone of inhibition at 250 µg/mL (Enterococcus faecalis [9]) was 25 mm and the MIC (Bacillus subtilis [5]) was 89.7 µM (≈ 31.3 µg/mL). For the same molecule, the zone of inhibition at 250 µg/mL (Bacillus subtilis [10]) was 29 mm and the MIC (Micrococcus luteus [7]) was 5.6 µM (≈ 1.96 µg/mL).

`C[C@@H]([C@H]1CC[C@H]2[C@@H]3CC[C@H]4C[C@@H](N)CC[C@]4(C)[C@H]3CC[C@]12C)N(C)C` [CHONEMORPHINE] gave an MIC (Pseudomonas [1]) of 181 µM (≈ 62.6 µg/mL), an IC50 (Cholinesterase) of 0.5 µM and a zone of inhibition at 1000 µg/mL (Micrococcus luteus [2]) of 11.5 mm. The zone of inhibition at 1000 µg/mL (Bacillus subtilis [3]) was 16.5 mm, the zone of inhibition at 1000 µg/mL (Enterococcus faecalis [4]) was 10 mm and the IC50 (Acetylcholinesterase) was 28 µM. For the same molecule, the MIC (Bacillus subtilis [5]) was 90.3 µM (≈ 31.3 µg/mL), the zone of inhibition at 1000 µg/mL (Pseudomonas [6]) was 14 mm and the MIC (Micrococcus luteus [7]) was 90.3 µM (≈ 31.3 µg/mL).

Molecule `CN[C@@H](C)[C@H]1CC[C@H]2[C@@H]3CC[C@H]4C[C@@H](N(C)C(=O)c5ccccc5)CC[C@]4(C)[C@H]3CC[C@]12C` [HOOKERIANAMIDE I] has an MIC (Pseudomonas [1]) of 69.4 µM (≈ 31.3 µg/mL), an IC50 (Leishmania major) of 8.8 µM and a zone of inhibition at 1000 µg/mL (Micrococcus luteus [2]) of 18 mm. The zone of inhibition at 1000 µg/mL (Bacillus subtilis [3]) was 17.5 mm, the zone of inhibition at 1000 µg/mL (Enterococcus faecalis [4]) was 8 mm and the MIC (Bacillus subtilis [5]) was 69.4 µM (≈ 31.3 µg/mL). It also gave a zone of inhibition at 1000 µg/mL (Pseudomonas [6]) of 18.5 mm and an MIC (Micrococcus luteus [7]) of 34.7 µM (≈ 15.6 µg/mL).

Molecule `N=C(N)c1ccc(OCCCCCOc2ccc(C(=N)N)cc2)cc1` [PENTAMIDINE] has an IC50 (Leishmania major) of 7.5 µM.
